Reference: ChEMBL document CHEMBL1132431, “Synthesis and structure-activity relationships of the (alkylamino)piperidine-containing BHAP class of non-nucleoside reverse transcriptase inhibitors: effect of 3-alkylpyridine ring substitution” (J Med Chem, 1999)

Columns and labels:
[1] = molecular target: Human immunodeficiency virus type 1 reverse transcriptase (Human immunodeficiency virus 1, UniProt Q72547); experiment: Inhibition of Reverse transcriptase (Wild Type) with poly(rA)600:oligo(dT)10 template primer
Procedure, shortened: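 Recombinant wild-type HIV-1 RT was assayed for RNA-dependent DNA polymerase activity on poly(rA)600:oligo(dT)10 template:primer. Duplicate points were run at 6 drug concentrations, and IC50 was derived by nonlinear least-squares fit.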

[2] = molecular target: Human immunodeficiency virus type 1 reverse transcriptase (Human immunodeficiency virus 1, UniProt Q72547, Y181C); experiment: Inhibition of Reverse transcriptase (Y181C) using poly(rA)600:oligo(dT)10 as template primer.
[3] = molecular target: Human immunodeficiency virus type 1 reverse transcriptase (Human immunodeficiency virus 1, UniProt Q72547, P236L); experiment: Inhibition of Reverse transcriptase (P236L) using poly(rA)600:oligo(dT)10 as template primer.
[4] = tested on: Human immunodeficiency virus 1; experiment: (§1) Antiviral activity against BHAP-resistant viral strain HIV-1 MF using Delaviridine (U-90512) as a comparator.; type: functional
[5] = tested on: Human immunodeficiency virus 1; experiment: (§2) Antiviral activity against L-drug-resistant viral strain HIV-1 IIIB using L-697,661 as a comparator.; type: functional
[6] = Half life of the parent compound upon microsomal incubation in the presence of hepatic microsomal cytochrome P450.; type: ADME, Microsome; settings: liver microsomes
[7] = Absolute oral bioavailability at an peroral dose of 30 mg/kg orally; type: ADME, organism-based; settings: in vivo, read-out: Bioavailabiility
Procedure, shortened: (§3)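 Male Sprague–Dawley rats, fasted, dosed iv and orally in a crossover design with a 1-week washout between treatments (N = 3). Clearance, Vss and absolute oral bioavailability were taken from the iv and po legs.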

[8] = Apparent terminal disposition half life […] at peroral dose of 30 mg/kg.; type: ADME, organism-based; set-up: dose 30 mg/kg, route oral; settings: po, read-out: T1/2 beta (converted)
[9] = Oral bioavailability (dose 15 mg/kg i.v.); type: ADME, organism-based; settings: eutheria, in vivo; procedure, shortened: as §3
[10] = tested on: Human immunodeficiency virus 1; experiment: Antiviral activity against BHAP-resistant viral strain HIV-1 IIIB using Delaviridine (U-90512) as a comparator.; type: functional
[11] = Apparent terminal disposition half life […] at iv dose of 15 mg/kg; type: ADME, organism-based; set-up: dose 15 mg/kg, route intravenous; settings: read-out: T1/2 beta (converted)
Rattus norvegicus [12] = experiment: Steady state volume of distribution (VSS) determined against male Sprague-Dawley rats at an peroral dose of 30 mg/kg.; type: ADME, organism-based; set-up: dose 30 mg/kg, route oral; settings: in vivo, po; procedure, shortened: as §3
[13] = IV clearance determined at an iv dose of 15 mg/kg; type: ADME, organism-based; set-up: dose 15 mg/kg, route intravenous; settings: in vivo
[14] = IV clearance determined at an peroral dose of 30 mg/kg.; type: ADME, organism-based; set-up: dose 30 mg/kg, route oral; settings: in vivo, po, read-out: Clearance; procedure, shortened: as §3
[15] = Steady state volume of distribution (VSS) determined against male Sprague-Dawley rats at an iv dose of 15 mg/kg; type: ADME, organism-based; set-up: dose 15 mg/kg, route intravenous; settings: rat, in vivo, read-out: Vss; procedure, shortened: as §3
[16] = molecular target: Human immunodeficiency virus type 1 reverse transcriptase (Human immunodeficiency virus 1) (UniProt Q72547); experiment: Percent inhibition of Reverse transcriptase (RNA-dependent DNA polymerase activity against Wild Type RT) using poly(rA)600:oligo(dT)10 as template primer at 1 uM
Procedure, shortened: (§4)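 Recombinant RT (WT, P236L or Y181C) was assayed for RNA-dependent DNA polymerase activity with poly(rA)600:oligo(dT)10 as template:primer. Percent inhibition was measured with compound at a single concentration of 1 μM.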

[17] = molecular target: Human immunodeficiency virus type 1 reverse transcriptase (Human immunodeficiency virus 1) (UniProt Q72547); experiment: Percent inhibition of Reverse transcriptase (RNA-dependent DNA polymerase activity against P236l RT) using poly(rA)600:oligo(dT)10 as template primer at 1 uM; procedure, shortened: as §4
[18] = tested on: Human immunodeficiency virus type 1 reverse transcriptase (Human immunodeficiency virus 1), Q72547 [Y181C]; experiment: Percent inhibition of Reverse transcriptase (RNA-dependent DNA polymerase activity against Y181C RT) using poly(rA)600:oligo(dT)10 as template primer at 1 uM; procedure, shortened: as §4
Rattus norvegicus [19] = experiment: Steady state volume of distribution (VSS) determined against male Sprague-Dawley rats at an peroral dose of 30.2 mg/kg.; type: ADME, organism-based; set-up: dose 30.2 mg/kg, route oral; settings: in vivo, po; procedure, shortened: as §3
[20] = Apparent terminal disposition half life […] at peroral dose of 30.2 mg/kg.; type: ADME, organism-based; set-up: dose 30.2 mg/kg, route oral; settings: po, read-out: T1/2 beta (converted)
[21] = IV clearance determined at an peroral dose of 30.2 mg/kg.; type: ADME, organism-based; set-up: dose 30.2 mg/kg, route oral; settings: in vivo, po, read-out: Clearance; procedure, shortened: as §3
[22] = Apparent terminal disposition half life […] at peroral dose of 15 mg/kg.; type: ADME, organism-based; set-up: dose 15 mg/kg, route oral; settings: po, read-out: T1/2 beta (converted)
[23] = Absolute oral bioavailability at an iv dose of 14 mg/kg; type: ADME, organism-based; settings: in vivo, read-out: Bioavailabiility; procedure, shortened: as §3
[24] = Steady state volume of distribution (VSS) determined against male Sprague-Dawley rats at an peroral dose of 15 mg/kg.; type: organism-based; set-up: dose 15 mg/kg; procedure, shortened: as §3
[25] = IV clearance determined at an peroral dose of 15 mg/kg.; type: ADME, organism-based; set-up: dose 15 mg/kg, route oral; settings: in vivo, po, read-out: Clearance
[26] = Steady state volume of distribution (VSS) determined against male Sprague-Dawley rats at an iv dose of 14 mg/kg; type: ADME, organism-based; set-up: dose 14 mg/kg, route intravenous; settings: rat, in vivo, read-out: Vss; procedure, shortened: as §3
[27] = Apparent terminal disposition half life […] at iv dose of 14 mg/kg; type: ADME, organism-based; set-up: dose 14 mg/kg, route intravenous; settings: read-out: T1/2 beta (converted)
[28] = tested on: Human immunodeficiency virus 1; experiment: as §2; type: functional, organism-based
[29] = tested on: Human immunodeficiency virus 1; experiment: as §1; type: functional, organism-based
[30] = Apparent terminal disposition half life […] at peroral dose of 30.3 mg/kg.; type: ADME, organism-based; set-up: dose 30.3 mg/kg, route oral; settings: po, read-out: T1/2 beta (converted)
[31] = Steady state volume of distribution (VSS) determined against male Sprague-Dawley rats at an iv dose of 15.2 mg/kg; type: ADME, organism-based; set-up: dose 15.2 mg/kg, route intravenous; settings: rat, in vivo, read-out: Vss; procedure, shortened: as §3
[32] = IV clearance determined at an iv dose of 15.2 mg/kg; type: ADME, organism-based; set-up: dose 15.2 mg/kg, route intravenous; settings: in vivo; procedure, shortened: as §3
Rattus norvegicus [33] = experiment: Steady state volume of distribution (VSS) determined against male Sprague-Dawley rats at an peroral dose of 30.3 mg/kg.; type: ADME, organism-based; set-up: dose 30.3 mg/kg, route oral; settings: in vivo, po; procedure, shortened: as §3
[34] = Absolute oral bioavailability at an peroral dose of 30.3 mg/kg orally.; type: ADME, organism-based; settings: in vivo, read-out: Bioavailabiility; procedure, shortened: as §3
[35] = IV clearance determined at an peroral dose of 30.3 mg/kg.; type: ADME, organism-based; set-up: dose 30.3 mg/kg, route oral; settings: in vivo, po, read-out: Clearance; procedure, shortened: as §3
[36] = Apparent terminal disposition half life […] at iv dose of 15.2 mg/kg; type: ADME, organism-based; set-up: dose 15.2 mg/kg, route intravenous; settings: read-out: T1/2 beta (converted)
[37] = Absolute oral bioavailability at an iv dose of 15.2 mg/kg; type: ADME, organism-based; settings: in vivo, read-out: Bioavailabiility; procedure, shortened: as §3

SMILES | IC50 [1] [nM] | IC50 [2] [nM] | IC50 [3] [nM] | EC90 [4] [nM] | EC90 [5] [nM] | further results
COC(=O)c1cccnc1N(C)C1CCN(C(=O)c2cc3cc(NS(C)(=O)=O)ccc3[nH]2)CC1 | 250 | 21000 | 13000 |  |  | 
CCc1cccnc1N(C)C1CCN(C(=O)c2cc3cc(NS(C)(=O)=O)ccc3[nH]2)CC1 | 61 | 2000 | 1100 |  |  | 
CCN(c1ncccc1COC)C1CCN(C(=O)c2cc3cc(NS(C)(=O)=O)ccc3[nH]2)CC1 | 140 | 840 | 300 | 770 | 1000 | 
CN(c1ncccc1CO)C1CCN(C(=O)c2cc3cc(NS(C)(=O)=O)ccc3[nH]2)CC1 |  | 15000 | 7000 |  |  | 
CCCN(c1ncccc1CC)C1CCN(C(=O)c2cc3cc(NS(C)(=O)=O)ccc3[nH]2)CC1 | 130 | 910 | 540 |  |  | 
CCNc1cccnc1N(CC)C1CCN(C(=O)c2cc3cc(NS(C)(=O)=O)ccc3[nH]2)CC1 | 430 | 390 | 360 |  |  | 
CCCc1cccnc1N(CC)C1CCN(C(=O)c2cc3cc(NS(C)(=O)=O)ccc3[nH]2)CC1 | 270 | 450 | 370 | 100 | 90 | half-life [6]: 1.68 min; bioavailability [7]: 9.8%; half-life [8]: 49.2 min; bioavailability [9]: 9.8%; EC90 [10]: 40 nM; half-life [11]: 49.2 min; Vss (Rattus norvegicus [12]): 3.2 L/kg; clearance [13]: 67 mL/min/kg; CL/F [14]: 67 mL/min/kg; Vd [15]: 3.2 L/kg
CCCc1cccnc1N(C)C1CCN(C(=O)c2cc3cc(NS(C)(=O)=O)ccc3[nH]2)CC1 |  |  |  |  |  | inhibition [16]: 84%; inhibition [17]: 40%; inhibition [18]: 25%
CCN(c1ncccc1CC(C)C)C1CCN(C(=O)c2cc3cc(NS(C)(=O)=O)ccc3[nH]2)CC1 | 410 | 880 | 430 | 1000 | 100 | half-life [6]: 2.29 min; EC90 [10]: 50 nM
CC(C)Nc1cccnc1N(C)C1CCN(C(=O)c2cc3cc(NS(C)(=O)=O)ccc3[nH]2)CC1 |  |  |  |  | 1000 | bioavailability [9]: 4.3%; Vss (Rattus norvegicus [19]): 2.5 L/kg; half-life [11]: 40.2 min; half-life [20]: 40.2 min; CL/F [21]: 44 mL/min/kg; Vd [15]: 2.5 L/kg
CCN(c1ncccc1NC(C)C)C1CCN(C(=O)c2cc3cc(NS(C)(=O)=O)ccc3[nH]2)CC1 |  |  | 170 |  |  | 
CCc1cccnc1N(CC)C1CCN(C(=O)c2cc3cc(NS(C)(=O)=O)ccc3[nH]2)CC1 | 98 | 430 | 210 |  |  | 
CCc1cc(NCc2nc3c(Cl)ccc(Cl)c3o2)c(O)nc1C [L-697661] |  |  |  | 430 | > 10000 | EC90 [10]: 4000 nM
CC(C)Nc1cccnc1N1CCN(C(=O)c2cc3cc(NS(C)(=O)=O)ccc3[nH]2)CC1 [DELAVIRDINE] |  |  |  | > 10000 |  | half-life [22]: 60 min; bioavailability [23]: 64%; Vdss [24]: 1.21 L/kg; CL/F [25]: 13.6 mL/min/kg; Vd [26]: 1.21 L/kg; half-life [27]: 60 min
COCc1cccnc1N(C)C1CCN(C(=O)c2cc3cc(NS(C)(=O)=O)ccc3[nH]2)CC1 | 140 | 11000 | 6800 |  |  | EC50 [28]: > 3000 nM; EC50 [29]: 3000 nM
CC(C)Cc1cccnc1N(C)C1CCN(C(=O)c2cc3cc(NS(C)(=O)=O)ccc3[nH]2)CC1 | 510 | 2600 | 1100 | 1800 |  | half-life [6]: 5.9 min; half-life [30]: 53.4 min; Vd [31]: 2.73 L/kg; clearance [32]: 45 mL/min/kg; Vss (Rattus norvegicus [33]): 2.73 L/kg; EC50 [28]: > 1000 nM; bioavailability [34]: 64%; CL/F [35]: 45 mL/min/kg; half-life [36]: 53.4 min; bioavailability [37]: 64%
